Laboratory results as given in ChEMBL document CHEMBL4811275, “Iodinated 1,2-diacylhydrazines, benzohydrazide-hydrazones and their analogues as dual antimicrobial and cytotoxic agents” (Bioorg Med Chem, 2021).
Values after ≈ are worked out from the molar mass of the structure shown.

Tests used:
Staphylococcus aureus [1] = experiment: Antibacterial activity against Staphylococcus aureus ATCC 29213 assessed as reduction in bacterial growth incubated for 24 hrs by broth microdilution method; format: functional
Method in brief: (§1)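 Cation-adjusted Mueller-Hinton broth microdilution per EUCAST, modified; compounds from DMSO stocks, final DMSO ≤1% v/v; scale starting from 0.49 µM. Static incubation at 35 ± 2 °C, dark, humidified, read at 24 and 48 h. MIC = lowest concentration with no visible growth by eye; duplicates, parallel readings within one dilution step; growth and medium/DMSO controls included.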

Staphylococcus aureus [2] = experiment: Antibacterial activity against Staphylococcus aureus ATCC 29213 assessed as reduction in bacterial growth incubated for 48 hrs by broth microdilution method; format: functional; method in brief: as §1
Staphylococcus aureus [3] = experiment: Antibacterial activity against methicillin-resistant Staphylococcus aureus ATCC 43300 assessed as reduction in bacterial growth incubated for 24 hrs by broth microdilution method; format: functional
Method in brief: (§2)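 EUCAST-based broth microdilution in cation-adjusted Mueller-Hinton broth. DMSO stocks, final DMSO ≤1% v/v, concentration scale starting from 0.49 µM. Static incubation at 35 ± 2 °C, dark and humidified. Run in duplicate, accepted only if parallel MICs differ by at most one dilution step. MIC is the lowest concentration with no visible growth by naked eye.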

Staphylococcus aureus [4] = experiment: Antibacterial activity against methicillin-resistant Staphylococcus aureus ATCC 43300 assessed as reduction in bacterial growth incubated for 48 hrs by broth microdilution method; format: functional; method in brief: as §2
[5] = system: Staphylococcus epidermidis; experiment: Antibacterial activity against Staphylococcus epidermidis ATCC 12228 assessed as reduction in bacterial growth incubated for 24 hrs by broth microdilution method; format: functional; method in brief: as §1
[6] = system: Staphylococcus epidermidis; experiment: Antibacterial activity against Staphylococcus epidermidis ATCC 12228 assessed as reduction in bacterial growth incubated for 48 hrs by broth microdilution method; format: functional; method in brief: as §1
Enterococcus faecalis [7] = experiment: Antibacterial activity against Enterococcus faecalis ATCC 29212 assessed as reduction in bacterial growth incubated for 24 hrs by broth microdilution method; format: functional; method in brief: as §1
Enterococcus faecalis [8] = experiment: Antibacterial activity against Enterococcus faecalis ATCC 29212 assessed as reduction in bacterial growth incubated for 48 hrs by broth microdilution method; format: functional; method in brief: as §1
Escherichia coli [9] = experiment: Antibacterial activity against Escherichia coli ATCC 25922 assessed as reduction in bacterial growth incubated for 24 hrs by broth microdilution method; format: functional; method in brief: as §1
Escherichia coli [10] = experiment: Antibacterial activity against Escherichia coli ATCC 25922 assessed as reduction in bacterial growth incubated for 48 hrs by broth microdilution method; format: functional; method in brief: as §1
HepG2 = experiment: Cytotoxicity against human HepG2 cells assessed as reduction in cell viability incubated for 24 hrs by cell-titer 96 aqueous one solution cell proliferation assay; format: functional, cell-based; conditions: HepG2, 24 h
HK-2 = experiment: Cytotoxicity against human HK-2 cells assessed as reduction in cell viability incubated for 24 hrs by cell-titer 96 aqueous one solution cell proliferation assay; format: cell-based; conditions: HK-2, 24 h

Row | Compound | MIC (Staphylococcus aureus [1]) [µM] | MIC (Staphylococcus aureus [2]) [µM] | MIC (Staphylococcus aureus [3]) [µM] | MIC (Staphylococcus aureus [4]) [µM] | MIC [5] [µM] | MIC [6] [µM] | MIC (Enterococcus faecalis [7]) [µM] | MIC (Enterococcus faecalis [8]) [µM] | MIC (Escherichia coli [9]) [µM] | MIC (Escherichia coli [10]) [µM] | IC50 (HepG2) [µM] | IC50 (HK-2) [µM]
1 | O=C(NNCc1cc(I)cc(I)c1O)c1ccc(Cl)cc1 | 31.2 (≈ 16.5 µg/mL) | 62.5 (≈ 33 µg/mL) | 31.2 (≈ 16.5 µg/mL) | 62.5 (≈ 33 µg/mL) | 15.6 (≈ 8.26 µg/mL) | 15.6 (≈ 8.26 µg/mL) | 15.6 (≈ 8.26 µg/mL) | 15.6 (≈ 8.26 µg/mL) | > 500 | > 500 | 52.2 | –
2 | O=C(N/N=C/c1cc(I)c(O)c(I)c1)c1ccc(Cl)cc1 | > 500 | > 500 | > 500 | > 500 | > 500 | > 500 | > 500 | > 500 | > 500 | > 500 | > 100 | –
3 | O=C(N/N=C/c1cc(I)cc(I)c1O)c1ccc(Cl)cc1 | 31.2 (≈ 16.5 µg/mL) | 31.2 (≈ 16.5 µg/mL) | 31.2 (≈ 16.5 µg/mL) | 62.5 (≈ 32.9 µg/mL) | 31.2 (≈ 16.5 µg/mL) | 62.5 (≈ 32.9 µg/mL) | 62.5 (≈ 32.9 µg/mL) | 62.5 (≈ 32.9 µg/mL) | > 500 | > 500 | 14.8 | –
4 | O=C(N/N=C/c1cc(I)c(O)c(I)c1)c1ccc([N+](=O)[O-])cc1 | 250 (≈ 134 µg/mL) | 250 (≈ 134 µg/mL) | 500 (≈ 269 µg/mL) | > 500 | > 500 | > 500 | > 500 | > 500 | > 500 | > 500 | 92.1 | –
5 | O=C(N/N=C/c1cc(I)c(O)c(I)c1)c1ccc(F)cc1 | 125 (≈ 63.8 µg/mL) | 500 (≈ 255 µg/mL) | 500 (≈ 255 µg/mL) | > 500 | > 500 | > 500 | > 500 | > 500 | > 500 | > 500 | 117 | –
6 | CC(C)(C)c1ccc(C(=O)N/N=C/c2cc(I)c(O)c(I)c2)cc1 | 125 (≈ 68.5 µg/mL) | 125 (≈ 68.5 µg/mL) | 125 (≈ 68.5 µg/mL) | 250 (≈ 137 µg/mL) | 125 (≈ 68.5 µg/mL) | 250 (≈ 137 µg/mL) | 250 (≈ 137 µg/mL) | 500 (≈ 274 µg/mL) | > 500 | > 500 | 45.9 | > 250
7 | CC(C)(C)c1ccc(C(=O)N/N=C/c2cc(I)cc(I)c2O)cc1 | > 500 | > 500 | > 500 | > 500 | > 500 | > 500 | > 500 | > 500 | > 500 | > 500 | 41.6 | –
8 | O=C(N/N=C/c1cc(I)c(O)c(I)c1)c1ccc(O)cc1 | 500 (≈ 254 µg/mL) | 500 (≈ 254 µg/mL) | > 500 | > 500 | > 500 | > 500 | > 500 | > 500 | > 500 | > 500 | 110 | –
9 | CC(C)(C)c1ccc(C(=O)NNC(=O)c2cc(I)cc(I)c2O)cc1 | > 500 | > 500 | > 500 | > 500 | > 500 | > 500 | > 500 | > 500 | > 500 | > 500 | 87.3 | –
10 | O=C(N/N=C/c1cc(I)c(O)c(I)c1)c1ccc(Br)cc1 | > 500 | > 500 | > 500 | > 500 | > 500 | > 500 | > 500 | > 500 | > 500 | > 500 | > 50 | –
11 | Cc1ccc(C(=O)N/N=C/c2cc(I)c(O)c(I)c2)cc1 | 250 (≈ 127 µg/mL) | 500 (≈ 253 µg/mL) | > 500 | > 500 | > 500 | > 500 | > 500 | > 500 | > 500 | > 500 | > 100 | –
12 | O=C(NNC(=O)c1cc(I)cc(I)c1O)c1ccc(Cl)cc1 | 62.5 (≈ 33.9 µg/mL) | 62.5 (≈ 33.9 µg/mL) | 62.5 (≈ 33.9 µg/mL) | 62.5 (≈ 33.9 µg/mL) | 31.2 (≈ 17 µg/mL) | 62.5 (≈ 33.9 µg/mL) | 125 (≈ 67.8 µg/mL) | 125 (≈ 67.8 µg/mL) | > 500 | > 500 | 48.6 | –
13 | O=C(N/N=C/c1cc(I)cc(I)c1O)c1ccccc1 | 62.5 (≈ 30.8 µg/mL) | 125 (≈ 61.5 µg/mL) | 62.5 (≈ 30.8 µg/mL) | 125 (≈ 61.5 µg/mL) | 62.5 (≈ 30.8 µg/mL) | 125 (≈ 61.5 µg/mL) | 250 (≈ 123 µg/mL) | 500 (≈ 246 µg/mL) | > 500 | > 500 | > 50 | –
14 | O=C(N/N=C/c1cc(I)c(O)c(I)c1)c1ccc(I)cc1 | > 250 | > 250 | > 250 | > 250 | > 250 | > 250 | > 250 | > 250 | > 250 | > 250 | > 50 | –
